In the library only some 2.8% were active in any assay of this set; here they are far more common.
RAM network inh: inhibitors of the yeast RAM network, primary screen, dse1pr::URA3 reporter, 5-FOA selection. inhibition, % at 50 µM. S. cerevisiae dse1pr::URA3 reporter, 5-FOA growth OD615, 2 d; analog-sensitive cbk1-as2 kinase mutant strain. 190,000 compounds, 1.8% hits. AID 868, 2007;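 active = inhibition above a set limit, 3 SD over mean compound inhibition, cut at about 8.4% in these data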;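 note: 0% = DMSO-only wells with no growth and 100% = 10 µM 1-NA-PP1 full growth; inhibition rescues growth on 5-FOA so higher OD means more RAM inhibition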
TNAP inh hiacc: human TNAP enzyme inhibitors, primary screen, biochemical, luminescent, high phosphate acceptor level, uHTS. purified TNAP, CDP-star luminescence, 1 M DEA. 200,000 compounds, 0.03% hits. inhibition, % at 20 µM;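 active = over 50% inhibition of tissue-nonspecific alkaline phosphatase at 20 µM in the single-dose screen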;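 note: plate controls were DMSO wells for no effect and EDTA-quenched wells as full inhibition for full effect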
Target sequence (P05186 whole entry, looked up): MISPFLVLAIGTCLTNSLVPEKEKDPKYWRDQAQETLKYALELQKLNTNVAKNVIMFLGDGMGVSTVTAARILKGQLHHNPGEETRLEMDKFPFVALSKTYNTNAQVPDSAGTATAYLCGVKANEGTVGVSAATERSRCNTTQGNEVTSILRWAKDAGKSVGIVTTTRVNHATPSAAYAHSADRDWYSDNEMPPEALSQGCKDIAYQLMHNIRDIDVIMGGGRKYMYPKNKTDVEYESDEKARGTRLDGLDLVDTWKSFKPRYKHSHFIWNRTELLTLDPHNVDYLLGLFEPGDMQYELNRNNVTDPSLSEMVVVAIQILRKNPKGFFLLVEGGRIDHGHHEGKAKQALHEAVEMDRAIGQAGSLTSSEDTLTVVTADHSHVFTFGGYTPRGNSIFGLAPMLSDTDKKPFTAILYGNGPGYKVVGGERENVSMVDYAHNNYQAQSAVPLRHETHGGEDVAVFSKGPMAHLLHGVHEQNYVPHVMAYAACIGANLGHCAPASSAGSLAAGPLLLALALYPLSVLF
TNAP inh no acc: human TNAP enzyme inhibitors, primary screen, biochemical, luminescent, no phosphate acceptor, uHTS; purified TNAP, CDP-star luminescence, 30 min; 200,000 compounds, 0.26% hits; Alkaline phosphatase, tissue-nonspecific isozyme (Homo sapiens), P05186; inhibition, % at 20 µM;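 active = tissue-nonspecific alkaline phosphatase inhibition above about 50% at 20 µM in the single-dose screen, limit read from the data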;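 note: 0% = DMSO negative control and 100% = EDTA positive control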
Yeast life ext: compounds extending yeast replicative lifespan, primary screen, S. cerevisiae, OD615; 130,000 compounds, 0.68% hits; S. cerevisiae growth with nicotinamide; deaD strain in restrictive glucose medium; inhibition of the nicotinamide effect, % at 10 µM;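 active = inhibition above a set limit, placed 3 SD over the median of all compounds, cut at about 26% in these data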;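 note: 0% = nicotinamide-treated wells and 100% = cells grown without nicotinamide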
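Material: Modified budding yeast, DeaD strain | Medium: Restrictive glucose medium | Probe or stimulus: 1.5 mM nicotinamide | Dosing: Single dose 10 µM compound, 0.25% DMSO | Times: 48 h at 30 °C | Technique: OD615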
BB579 growth dn: growth inhibitors of yeast BB579 in restrictive medium, primary screen, yeast lifespan-shortening project, S. cerevisiae; AID 804, 2007; 140,000 compounds, 0.51% hits; OD615, 48 h; inhibition, % at 10 µM;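 active = inhibition above a set limit, 3 SD over the mean compound inhibition, cut at about 44% in these data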
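System: DeaD yeast strain BB579; buffer or medium: CSMM-D dextrose restrictive medium; technique: OD at 615 nm; schedule: 4 h cell preincubation, 48 h compound exposure, 30 °C humidified; doses: single 10 µM dose; controls: amphotericin B 10 µg/mL, positive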
TNAP act hi DEA: TNAP activators at high phosphate acceptor level, primary screen, biochemical, luminescence, uHTS; 200,000 tested, under 10 active; activation factor at 20 µM; purified TNAP, CDP-star luminescence, 1 M DEA, 30 min; active compounds read high; 0 = EDTA background, 1 = DMSO-only activity;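 active = activation factor at least 2 at 20 µM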
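Test system – human TNAP · Doses – 20 µM single point · Incubation – 30 min, room temperature · Signal – luminescent substrate turnover signal · Read-out basis – activation factor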
* = called active by the depositor; · = no result given.

SMILES | RAM network inh | TNAP inh hiacc | TNAP inh no acc | Yeast life ext | BB579 growth dn | TNAP act hi DEA
O=C(CCn1c(=O)c2sccc2n(CC(=O)OCc2ccccc2)c1=O)NCc1ccco1 | 3 | 0 | -9 | -3 | -24 | 1
CCOC(=O)CSc1nc2sc3c(c2c(=O)[nH]1)CC(C)(CC)OC3 (stereo unspecified) | 1 | -8 | -18 | -1 | -30 | 1.1
CC(C)=CCc1c(O)ccc2c1OC(c1ccc(O)c(O)c1)CC2=O (stereo unspecified) | -2 | -2 | 54* | · | · | 1
COC(=O)c1n[nH]c2ccccc12 | 0 | -8 | 55* | -29 | -19 | 1.1
CCOC(=O)CC(=O)CSc1nc2c(sc(=S)n2-c2ccc(OCC)cc2)c(=O)[nH]1 | 8.7* | 6 | 7 | 14 | -36 | 0.9
Cc1[nH]c2ccccc2c1/C=N/Nc1ccc([N+](=O)[O-])cc1 | 5 | 39 | 31 | 4 | -31 | 0.6
Nc1nc(-c2ccccc2)c(-c2ccccc2)s1 | 2 | -6 | 5 | -16 | -24 | 1.1
Cc1ccc(C(=O)CSc2ncnc3sc4c(c23)CCC(C)C4)cc1 (stereo unspecified) | 8.6* | -4 | -7 | · | -28 | 1
CC(C)C[C@H](NC(=O)c1nc[nH]c1C(=O)NCCCCCNC(=O)OC(C)(C)C)C(=O)OCc1ccccc1 | 10* | -4 | -5 | · | · | 1
COc1ccc(C(=O)OCn2nnc3ccccc3c2=O)cc1[N+](=O)[O-] | 2 | 0 | -6 | · | · | 1
COc1ccc(CCNC(=O)CSc2nnc3ccccn23)cc1 | 2 | -4 | -12 | · | · | 1
CCCc1nnc(NC(=O)OCC)s1 | 2 | -4 | 19 | · | · | 1
FC(F)(F)c1cnc2c(-c3ccccc3)n[nH]c2c1 | 3 | 4 | 81* | · | · | 1
COc1ccc(NC(=O)c2cc3c(Cl)nc4ccccc4c3s2)cc1OC | 5 | 2 | -6 | -3 | -36 | 1
C/C(=N\OC(=O)NC1CCCCC1)c1sc(-c2ccccc2)nc1C | 10* | -1 | -7 | -13 | -8 | 1
O=C(O)CCCCCN1C(=O)/C(=C\c2ccncc2)SC1=S | 2 | -2 | -74 | 52* | -15 | 1
CCN(CC)c1nc(-c2ccc(Cl)cc2)cc(C(F)(F)F)c1C#N | 9.6* | -10 | 0 | -7 | -9 | 1.1
COc1ccc(CNC(=O)COC(=O)CCCOc2ccc(Cl)cc2Cl)cc1 | 9.6* | -2 | -14 | -3 | -15 | 1
Cc1cc(C)c(S(=O)(=O)Nc2ccccc2C(=O)OCC(=O)NCc2ccccc2)c(C)c1 | 8.7* | -8 | -7 | · | · | 1.1
S=C(NCCc1ccccc1)Nc1ccc(Br)cn1 | 3 | -5 | -14 | · | · | 1.1
O=C(NN1C(=O)/C(=C/C=C/c2ccccc2)SC1=S)c1ccncc1 | 9.3* | 12 | -8 | · | · | 0.9
CCOc1ccc(OCC)c(NC(=O)CN2CCN(c3cccc(C)c3)CC2)c1 | 1 | -4 | -9 | 0 | -19 | 1
Cc1ccccc1/C=C/c1nc2ccccc2c(=O)n1CCc1ccccc1 | 7 | 7 | -12 | 8 | -25 | 0.9
COc1ccccc1C(CNC(=O)c1ccc(S(=O)(=O)NCc2ccco2)cc1)N(C)C (stereo unspecified) | 0 | -1 | -4 | 1 | -35 | 1
NS(=O)(=O)c1ccc(NC(=S)NCc2ccco2)cc1 | 4 | -4 | -7 | · | · | 1
SMILES | RAM network inh | TNAP inh hiacc | TNAP inh no acc | Yeast life ext | BB579 growth dn | TNAP act hi DEA
CCn1c(CSc2nc3ccccc3s2)nnc1SCC(=O)c1ccc(Cl)cc1 | 4 | -3 | -10 | -13 | -45 | 1
Cn1ccc(NC(=O)Nc2cccc([N+](=O)[O-])c2)n1 | 4 | -2 | -6 | · | · | 1
C[C@@H](NC(=O)c1nc[nH]c1C(=O)N[C@@H](Cc1ccccc1)C(=O)OCc1ccccc1)c1ccccc1 | 8 | -3 | -10 | · | · | 1
C=CCn1c(SCC(=O)NCc2cccs2)nnc1C1CCCCC1 | 2 | -4 | -5 | -8 | 6 | 1
COc1ccc(CNC(=O)COC(=O)c2n[nH]c3ccccc23)cc1 | 10* | -5 | 22 | -17 | -28 | 1.1
Cc1ccc(S(=O)(=O)N2CCC(=O)N(CCOCc3ccc(C(F)(F)F)cc3)CC2)cc1 | 1 | 1 | -2 | 8 | -40 | 1
Nc1nonc1C(=O)NCCN=Cc1cc(Cc2ccccc2)cc(Br)c1O | -1 | -5 | 15 | -12 | 99* | 1
CN(C)c1nc(-c2ccccc2)cc(C(F)(F)F)c1C#N | 8 | -7 | -1 | -11 | -13 | 1.1
Cc1cccc(-n2nnnc2SCC(=O)c2cc(C)n(Cc3ccco3)c2C)c1 | 6 | -3 | -11 | -10 | -49 | 1
O=C(CCc1ccc(S(=O)(=O)NC2CCCCC2)cc1)N(Cc1ccccc1)Cc1ccccc1 | 11* | -4 | -9 | 2 | -19 | 1
C/C(=N\OC(=O)NC(C)C)c1sc(-c2ccccc2)nc1C | 1 | -4 | -10 | -11 | 8 | 1
O=C(/C(=C/O)N=Nc1ccccc1)c1ccncc1 | · | -1 | -15 | -11 | 88* | 1
CCc1sc(N(C(=O)Cc2ccccc2)c2ccc(F)cc2)nc1-c1ccccc1 | 9.1* | -11 | -11 | -27 | -49 | 1.1
CCOC(=O)CCS(=O)(=O)c1nc(-c2ccccc2)cc(C(F)(F)F)n1 | -1 | 3 | -5 | 67* | -32 | 1
Cn1c(=O)c2c(ncn2CC(=O)N2CCN(C(=O)c3ccco3)CC2)n(C)c1=O | 2 | 5 | -8 | · | · | 1
COc1ccccc1N(CC(O)Cn1c2ccccc2c2ccccc21)S(=O)(=O)c1ccccc1 (stereo unspecified) | 7 | 0 | 0 | 1 | -26 | 1
COc1ccc(OCCNc2cc(N3CCOCC3)ccc2[N+](=O)[O-])cc1 | 4 | 8 | 12 | -11 | -45 | 0.9

High-throughput results: PubChem BioAssay, several laboratories
